Screening data: PubChem BioAssay, several laboratories
Compounds with a hit are over-represented: about 2.1% of the library has one in this group of screens.
eIF4H FP inh: inhibitors of RNA binding by human eIF4H. AID 2012. inhibition, % at 35 µM. Q15056. hit rate 0.94% among 290,000. eIF4H fluorescence polarization binding assay;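 also: calls also rest on retests at 20 µM and on dose response follow-up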
EBNA-1 inhibitor: blocks EBNA-1 binding to DNA | inhibition, % at 14.8 µM | AID 1950 | EBNA-1 DNA binding, fluorescence polarization | hit rate 0.34% among 300,000; in the data active = inhibition above about 28%
NS3 helicase inh: inhibitors of Hepatitis C virus NS3 helicase; NS3 helicase DNA unwinding, Cy5 molecular beacon fluorescence; inhibition, % at 10.9 µM; hit rate 0.56% among 290,000;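 active = inhibition above the mean of all tested compounds plus 3 SD, set per campaign, cut at about 35% in these data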
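Assay system: hepatitis C virus NS3 helicase domain fragment enzyme. Also added: annealed dual-labelled DNA beacon duplex, ATP-started. Timing: 1 h reaction at 25 °C, ATP-initiated. Technique: Cy5 fluorescence at 0 and 60 min, beacon hairpin quenching. Evaluation: % inhibition of unwinding. Replication: one well per compound.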
PABP1 MLLE inh: inhibitors of microRNA-mediated deadenylation, human PABP1 MLLE binding | P11940 | inhibition, % at 20 µM | GST-MLLE / FITC-PAM2 fluorescence polarization | hit rate 0.36% among 360,000; in the data active = inhibition above about 35%, passing the limit was not always enough
PABP FP inh: PABP-poly(A) binding inhibition. AID 2014. PABP-poly(A) RNA binding, fluorescence polarization. hit rate 1% among 290,000. inhibition, % at 35 µM;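 also: calls also rest on retests at 20 µM and on dose response follow-up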
ZTA counter: blocks Epstein-Barr virus ZTA, an EBNA-1 counter-screen. inhibition, % at 11 µM. P03206. hit rate 0.15% among 320,000. AID 2234. ZTA-DNA binding, fluorescence polarization; in the data active = inhibition above about 33%
Target sequence (P03206 whole entry, looked up): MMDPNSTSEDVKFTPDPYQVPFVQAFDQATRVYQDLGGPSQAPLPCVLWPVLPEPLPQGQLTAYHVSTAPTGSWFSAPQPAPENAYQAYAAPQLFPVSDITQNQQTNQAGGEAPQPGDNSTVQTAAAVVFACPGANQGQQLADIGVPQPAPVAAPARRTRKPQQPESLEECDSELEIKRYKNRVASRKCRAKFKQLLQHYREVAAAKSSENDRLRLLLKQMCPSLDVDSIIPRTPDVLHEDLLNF
NS3 hel confirm: confirmation of Hepatitis C virus NS3 helicase inhibitors; shares compounds with NS3 helicase inh; NS3 helicase DNA unwinding, Cy5 molecular beacon fluorescence; inhibition, % at 10.9 µM; hit rate 31% among 1,600;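 active = inhibition above the mean of all tested compounds plus 3 SD, cutoff set per campaign, cut at about 36% in these data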
FID counter trip: counter-screen for HCV NS3 helicase inhibitors: DNA intercalator displacement. shares compounds with NS3 helicase inh. DNA fluorescent intercalator displacement, fluorescence. inhibition, % at 7.9 µM. hit rate 4% among 1,600. AID 1945; in the data active = inhibition above about 37%;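 also: higher means more displacement of ethidium bromide from the DNA hairpin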
EBNA-1 confirm: EBNA-1 (EBV) inhibition, confirmation; shares compounds with EBNA-1 inhibitor; Recombinant EBNA-1 DBD, Cy5-DNA fluorescence polarization; inhibition, % at 14.8 µM; hit rate 35% among 830; AID 2292;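 active = mean inhibition across replicates above a set limit taken from the earlier primary screen, cut at about 28% in these data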
ZTA DNA inh trip: blocks Epstein-Barr virus ZTA in triplicate, EBNA-1 counter-screen; shares compounds with EBNA-1 inhibitor; Zta-ZRE DNA binding, Cy5 fluorescence polarization; inhibition, % at 11.1 µM; 830 tested, under 10 active; AID 2328;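 active = mean inhibition over triplicates above a set limit taken from the primary EBNA-1 screen, cut at about 37% in these data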;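 also: purified full length Zta protein with Cy5 labeled ZRE DNA probe; inhibitors lower polarization by freeing the labeled DNA probe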
Zta DNA confirm: EBV ZTA DNA binding inhibition, confirmation; AID 2361; hit rate 30% among 320; shares compounds with ZTA counter; inhibition, % at 11.1 µM; Zta-ZRE DNA binding, fluorescence polarization;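 active = mean inhibition across triplicate runs above the hit threshold derived for the original primary screen, cut at about 33% in these data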
EBNA1 counter: counter-screen for ZTA inhibitors: EBNA-1 DNA binding inhibition; shares compounds with ZTA counter; fluorescence polarization; inhibition, % at 14.8 µM; 320 tested, under 10 active
Hits are given with their value; - = inactive; . = no result given; + = active, no number. Unless noted, no rule for the calls is given here.

SMILES | eIF4H FP inh | EBNA-1 inhibitor | NS3 helicase inh | PABP1 MLLE inh | PABP FP inh | ZTA counter | EBNA-1 confirm | ZTA DNA inh trip | others
COC(=O)c1ccccc1Oc1ccc(NC(=O)CCCl)cc1 | - | - | - | - | - | - | . | .
COC(=O)[C@@]1(Cc2ccccc2)[C@H]2C(=O)N(Cc3ccccc3)C(=O)[C@H]2[C@H]2CN=C(SCC(=O)c3ccccc3)N21 | . | . | . | - | . | . | . | .
O=C1S/C(=C\c2ccccc2)C(=O)N1CC(O)Cn1c2ccccc2c2ccccc21 (configuration not stated) | - | 30 | - | - | - | - | - | -
CC(C)(CNC(=O)c1ccc(NS(=O)(=O)c2ccc(F)c(F)c2)cc1)N1CCOCC1 | . | - | . | - | . | - | . | .
Cn1c(CNC(=O)C(Cc2ccccc2)NC(=O)c2ccccc2)cc(=O)n(C)c1=O (configuration not stated) | . | - | - | - | . | - | . | .
COc1cc(CNC2CCCCCCC2)cc(Cl)c1OC | - | 89.9 | - | - | - | - | - | -
Cc1ccc(N2C(=O)CC(Sc3cccs3)C2=O)cc1 (configuration not stated) | - | - | - | - | - | - | . | .
COCCN(C(=O)CSc1nnc(-c2cccc(OC)c2)n1C)c1c(N)n(Cc2ccccc2)c(=O)[nH]c1=O | - | - | - | - | - | - | . | .
COc1ccc(C(NC(=O)/C=C\c2ccco2)c2ccc(OC)c(OC)c2)cc1 (configuration not stated) | - | 39.3 | 36.9 | - | - | - | - | - | NS3 hel confirm=-;FID counter trip=-
CC(=O)c1ccc(OCC(C)C)c(Cc2c(O)nc(N)[nH]c2=O)c1 | - | - | - | - | - | - | . | .
Cc1cc(N2CCN(CC(O)C(F)(F)F)CC2)c2ccccc2n1 (configuration not stated) | - | + | - | - | - | - | - | -
O=C(O)CC(C(=O)O)N1C(=O)/C(=C/c2ccc(-c3nc4ccccc4s3)o2)SC1=S (configuration not stated) | 126.6 | - | 66.9 | - | - | 59.0 | . | . | NS3 hel confirm=67.0;FID counter trip=-;Zta DNA confirm=63.8;EBNA1 counter=-
O=C(CN1C(=O)S/C(=C\C=C\c2ccccc2)C1=O)Nc1ccc(O)cc1 | - | 52 | - | - | - | - | - | -
O=c1[nH]c(/C=C\c2cccc(Cl)c2)nc(O)c1[N+](=O)[O-] | - | - | 36.5 | - | - | 39.7 | . | . | NS3 hel confirm=-;FID counter trip=-;Zta DNA confirm=38.1;EBNA1 counter=-
Cn1nnc(NC(=S)NC(=O)c2cccc3c(Cl)cccc23)n1 | - | - | - | - | - | - | . | .
C#CCOc1c(/C=C\c2nc(O)c([N+](=O)[O-])c(=O)[nH]2)cc(Br)cc1OC | - | - | 44.7 | - | - | 49.6 | . | . | NS3 hel confirm=-;FID counter trip=-;Zta DNA confirm=-;EBNA1 counter=-
Cn1c(SCc2c(F)cccc2Cl)nc2c(c1=O)SCC2 | - | - | - | - | - | - | . | .
Nc1c(C(=O)Nc2ccccc2)sc2nc(-c3ccco3)ccc12 | 75.3 | 54.4 | 82.5 | - | 75.7 | - | 59.5 | - | NS3 hel confirm=-;FID counter trip=-
CCCCn1c(N)c(N(CCC(C)C)C(=O)c2cc(-c3ccco3)nc3ccccc23)c(=O)[nH]c1=O | 59.6 | 51.3 | 40.6 | - | 19.5 | - | - | - | NS3 hel confirm=-;FID counter trip=-
COc1ccc(-c2nnc(SCC(=O)N3CCCc4ccccc43)o2)cc1OC | - | - | - | - | - | - | . | .
Cc1ccccc1C1C(C#N)=C2NC(=O)c3c(sc4c3CCCCC4)N2C2=C1C(=O)CC(C)(C)C2 (configuration not stated) | - | - | - | . | - | - | . | .
Cc1ccc(-n2cccc2/C=C2/C(=N)N3C(=NC2=O)SN=C3S(C)(=O)=O)cc1Cl | - | 32.4 | 48.8 | - | - | - | - | - | NS3 hel confirm=63.6;FID counter trip=-
O=c1c(O)cccc2cc(O)c(O)c(O)c12 | 102.4 | - | 53.1 | 37.6 | 93.6 | 33.3 | . | . | NS3 hel confirm=107.8;FID counter trip=-;Zta DNA confirm=-;EBNA1 counter=-
COc1ccc([C@H](NC(=O)OC(C)(C)C)C(=O)OC(C)(C)C)cc1 | . | . | . | - | . | - | . | .
CCc1ccc(/C=C2\SC(=S)N(CCCC(=O)Nc3cc(C)on3)C2=O)cc1 | . | . | . | - | . | . | . | .
SMILES | eIF4H FP inh | EBNA-1 inhibitor | NS3 helicase inh | PABP1 MLLE inh | PABP FP inh | ZTA counter | EBNA-1 confirm | ZTA DNA inh trip | others
Cc1cc(N/N=C/c2c(O)ccc3ccccc23)nc(-c2ccccc2O)n1 | - | 49.0 | - | - | - | - | - | -
O=C1N/C(=C\c2ccccc2)C(O)=C1C=NCc1ccccc1 | - | 33.3 | - | - | - | - | - | -
Oc1ccc(N=Nc2ccccc2C(F)(F)F)c2cccnc12 | - | 95.1 | 48.5 | - | - | - | - | - | NS3 hel confirm=-;FID counter trip=-
Cc1cccnc1C(NC(=O)C1CCN(CCCOc2ccc(F)cc2)CC1)c1ccccc1 (configuration not stated) | . | . | . | - | . | . | . | .
CSc1nncn1/N=C/c1ccccc1F | - | - | - | - | - | - | . | .
O=C(O)c1ccc(-c2ccc(/C=c3/sc4nc5ccccc5n4c3=O)o2)cc1Cl | - | - | 63.3 | - | 78.5 | 34.4 | . | . | NS3 hel confirm=60.1;FID counter trip=-;Zta DNA confirm=53.2;EBNA1 counter=-
N#CCSc1nnc(CNc2cccc(Cl)c2)o1 | - | - | - | - | - | - | . | .
N#Cc1c(-c2ccco2)ccn(Cc2ccc(F)cc2)c1=O | - | - | - | - | - | - | . | .
COc1cc(CNc2ncnc3c2ncn3[C@H]2CN(Cc3cccc4ccccc34)C[C@@H](CO)O2)cc(OC)c1OC | . | . | . | - | . | . | . | .
CC1=CC2=NC(=O)/C(=C\c3ccc(-c4cccc(Cl)c4)o3)C(=N)N2O1 | - | 29 | - | - | - | - | - | -
O=c1c2ccccc2nc(SCc2nc3ccccc3s2)n1Cc1ccco1 | - | 49 | - | - | - | - | - | -
Cc1ccc(C(c2nnnn2CCC(C)C)N2CCN(C)CC2)cc1 (configuration not stated) | - | - | - | - | - | - | . | .
O=C(COc1ccc(Cl)cc1Cl)Nc1cccnc1 | - | - | - | - | - | - | . | .
COc1ccc(C(=O)NC(=S)N(C)Cc2ccccc2)cc1Br | - | 45 | - | - | - | - | - | -
CNC(=O)COC(=O)c1ccc(NC(=O)CC#N)cc1 | - | - | - | - | - | - | . | .
O=C(NCc1ccco1)c1cccn2c(=O)c3cc4ccccc4cc3nc12 | - | . | - | . | - | . | . | .
CCN(C[C@H]1N[C@@](CC)(C(=O)OC)[C@H]2C(=O)N(Cc3ccccc3)C(=O)[C@@H]12)C(=O)COc1ccccc1 | . | . | . | - | . | . | . | .
